Shown are actives, neighbours in structure and some others; about 2.8% of the full set was active somewhere.
TNAP inh noacc – TNAP (human) inhibition, acceptor-free conditions; P05186; purified TNAP, CDP-star luminescence, 30 min; inhibition, % at 20 µM; actives 0.26% (n = 200,000);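 active means tissue-nonspecific alkaline phosphatase inhibition above about 50% at 20 µM in the single-dose screen, limit read from the data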
Target sequence (P05186 whole entry, looked up): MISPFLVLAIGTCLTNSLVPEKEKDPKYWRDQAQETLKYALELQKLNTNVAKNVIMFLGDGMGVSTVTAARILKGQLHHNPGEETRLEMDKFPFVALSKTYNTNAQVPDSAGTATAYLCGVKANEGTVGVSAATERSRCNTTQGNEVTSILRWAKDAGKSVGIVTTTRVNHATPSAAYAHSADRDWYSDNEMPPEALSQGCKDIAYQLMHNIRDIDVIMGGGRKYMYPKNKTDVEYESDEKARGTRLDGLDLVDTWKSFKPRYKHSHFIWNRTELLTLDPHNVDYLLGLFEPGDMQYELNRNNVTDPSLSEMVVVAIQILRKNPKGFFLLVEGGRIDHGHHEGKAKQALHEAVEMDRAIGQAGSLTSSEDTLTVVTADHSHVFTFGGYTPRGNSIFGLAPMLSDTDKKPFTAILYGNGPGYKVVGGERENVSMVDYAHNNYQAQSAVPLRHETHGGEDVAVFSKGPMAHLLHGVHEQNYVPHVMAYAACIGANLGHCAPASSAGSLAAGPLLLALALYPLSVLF
Yeast lifespan up – yeast lifespan extension. S. cerevisiae growth with nicotinamide, OD615; deaD strain in restrictive glucose medium. inhibition of the nicotinamide effect, % at 10 µM. actives 0.68% (n = 130,000). AID 775;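 active means inhibition above a set limit, placed 3 SD over the median of all compounds, cut at about 26% in these data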
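Test system – modified budding yeast, DeaD strain · Compound – single dose 10 µM compound, 0.25% DMSO · Times – culture preincubation 4 h, compound exposure 48 h, both 30 °C · Detection – optical density (absorbance) at 615 nm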
Yeast growth inh – yeast BB579 growth reduction in restrictive medium. S. cerevisiae BB579 growth, OD615, 48 h. inhibition, % at 10 µM. actives 0.51% (n = 140,000). AID 804;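 active means inhibition above a set limit, 3 SD over the mean compound inhibition, cut at about 44% in these data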
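System: Saccharomyces cerevisiae DeaD strain BB579, replicative lifespan model yeast | Buffer or medium: Restrictive glucose-based CSMM-D medium | Times: 4 h preincubation and 48 h exposure at 30 °C | Detection: OD615 turbidity measurement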
RAM inhibit – yeast RAM network inhibition | S. cerevisiae dse1pr::URA3 reporter, 5-FOA growth OD615, 2 d; analog-sensitive cbk1-as2 kinase mutant strain | inhibition, % at 50 µM | actives 1.8% (n = 190,000) | AID 868;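 active means inhibition above a set limit, 3 SD over mean compound inhibition, cut at about 8.4% in these data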;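 further: inhibition rescues growth on 5-FOA so higher OD means more RAM inhibition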
TNAP act hi DEA – activators of human TNAP at high phosphate acceptor concentration; AID 1136; purified TNAP, CDP-star luminescence, 1 M DEA, 30 min; stronger effect = higher value; 0 = EDTA background, 1 = DMSO-only activity; P05186; 200,000 tested, under 10 active; activation factor at 20 µM;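 active means activation factor at least 2 at 20 µM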
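Control set: EDTA negative control, DMSO positive control / Assay system: human TNAP / Quantity: TNAP 1/800 final / Evaluation: TNAP activation factor scaled between EDTA and DMSO control wells / Measured by: luminescent substrate turnover signal / Compound dosing: one dose, 20 µM / Times: 30 min enzyme reaction at room temperature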
TNAP inh hiacc – blocks human TNAP under high phosphate acceptor concentration. P05186. purified TNAP, CDP-star luminescence, 1 M DEA. inhibition, % at 20 µM. actives 0.03% (n = 200,000). AID 1135;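 active means over 50% inhibition of tissue-nonspecific alkaline phosphatase at 20 µM in the single-dose screen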
A number is an active result; – = inactive; · = not tested or not shown.

SMILES | TNAP inh noacc | Yeast lifespan up | Yeast growth inh | RAM inhibit | TNAP act hi DEA | TNAP inh hiacc
CCOC(=O)CN1C(=O)N[C@H](c2ccc(Br)cc2)C(C(C)=O)=C1C | – | 46 | – | – | – | –
Cc1c(C(=O)OCCOc2ccc(Br)cc2)sc(=S)n1C | – | · | · | 10.7 | – | –
CC(=C1C(=O)c2ccccc2C1=O)N1CCN(Cc2ccccc2)CC1 | – | – | – | – | – | –
CCOC(=O)c1c(-c2ccc(C)o2)csc1NC(=S)NC(=O)c1ccc(F)cc1 | – | – | – | 11 | – | –
C=CCSc1nnc(NC(=O)CSc2nc(CCC)cc(=O)[nH]2)s1 | – | – | – | – | – | –
O=c1cc(CSc2nnc(-c3cccs3)n2Cc2ccccc2)nc2sc3ccccc3n12 | – | – | – | 8.6 | – | –
Cn1c(C(C#N)/C(=N\S(=O)(=O)c2cccs2)c2ccccc2)nc2ccccc21 (stereo unspecified) | – | – | – | 9.6 | – | –
O=C(NCc1cccs1)c1ccc(Cl)c(S(=O)(=O)N2CCCC2)c1 | – | · | · | – | – | –
S=C(Nc1ccc2cn[nH]c2c1)Nc1ccc(Cl)cc1Cl | – | · | · | – | – | –
CC1=C(C)/C(=N\OS(=O)(=O)c2ccccc2)C=CC1=O | – | – | 100 | – | – | –
COc1ccc(NC(=O)CSc2nnc(CN3CCOCC3)n2-c2ccccc2)cc1Cl | – | – | – | – | – | –
COc1ccc(C(=O)OCCN2CCOCC2)cc1 | – | · | – | – | – | –
CC1CC(NC(=O)C2(C)CC2(Cl)Cl)CC(C)(C)C1 (stereo unspecified) | – | – | – | – | – | –
CCCCOCCCNC(=O)c1ccc(NC(C)=O)cc1 | – | – | – | 9.3 | – | –
Cc1ccc(NC(=O)C(=O)NCc2ccc(/C=C(/C#N)C(=O)NCc3cccnc3)o2)cc1 | – | – | – | – | – | –
COc1cc(/C=C2\C(=N)N3N=CSC3=NC2=O)cc(Br)c1OC(=O)c1ccco1 | – | · | · | – | – | –
O=C(c1cc(Cl)cc(Cl)c1)N1CCOCC1 | – | – | – | – | – | –
Cc1cc(=O)oc2cc(OCC(=O)OCC(=O)NCCc3ccccc3)ccc12 | – | · | · | 9.2 | – | –
CCOC(=O)CNC(=O)Nc1ccccc1C(=O)OC | – | – | – | – | – | –
CC(C)(C)c1ccc(C(=O)NC(=S)NNC(=O)c2cccs2)cc1 | – | – | 66.7 | – | – | –
COc1ccc(N2CCCn3c2nc2c3c(=O)n(Cc3ccccc3F)c(=O)n2C)c(OC)c1 | – | – | – | – | – | –
CCC(C)NC(=O)CSc1nnc(-c2c[nH]c3ccccc23)o1 (stereo unspecified) | – | · | · | – | – | –
Cc1ccc(S(=O)(=O)N/N=C/c2ccc(O)c(O)c2)cc1[N+](=O)[O-] | 67 | · | · | – | – | –
COC(=O)c1ccc2c(c1O)C(=O)c1ccccc1C2=O | – | – | 67 | – | – | –
O=C(CN1CCC(n2nnc3cc(C(F)(F)F)ccc32)CC1)N1CCc2ccccc21 | – | 40 | – | – | – | –
SMILES | TNAP inh noacc | Yeast lifespan up | Yeast growth inh | RAM inhibit | TNAP act hi DEA | TNAP inh hiacc
COc1ccc2c(c1)SCC/C2=C\CN1C(=O)CCC1=O | – | – | – | – | – | –
CCOc1ccc(CN(CCC#N)C(=S)NC(=O)c2ccccc2)cc1 | – | – | – | – | – | –
CC(C)(C)c1ccc(OCC(=O)NNC(=S)NC(=O)c2ccccc2[N+](=O)[O-])c(Br)c1 | – | 31 | – | – | – | –
Fc1ccc(-c2[nH]ncc2-c2nnnn2-c2ccccc2)c(F)c1 | 84 | – | – | – | – | –
N#CCSc1nc2ccccc2c2nc3ccccc3n12 | – | – | 61 | – | – | –
O=C(CSc1nnc(CN2CCOCC2)n1-c1ccc(Cl)cc1)Nc1cc(Cl)ccc1O | – | – | – | 11.3 | – | –
CCOCCCNC(=O)c1cc2c(-c3ccc(Cl)cc3)nn(C)c2s1 | – | – | – | 9.0 | – | –
COc1ccc(/C=C\C(=O)CC(O)(c2ccccc2)C(F)(F)F)cc1 (stereo unspecified) | – | – | – | – | – | –
CCCCC(=O)Nc1cccc(NC(=O)c2ccccc2Br)c1 | – | – | – | – | – | –
NC(N)=N/N=C/c1ccc(OCc2ccc(Cl)cc2)cc1 | – | – | 78 | – | – | –

Source: PubChem BioAssay
